One compound from ChEMBL document CHEMBL3994644, “Discovery of AAT-008, a novel, potent, and selective prostaglandin EP4 receptor antagonist” (Bioorg Med Chem Lett, 2017) can be followed below.

Data set [1] has as its target T1, Prostaglandin E2 receptor EP4 subtype (Homo sapiens, UniProt P35408). Nature of the data set: Antagonist activity at human EP4 receptor expressed in HEK293 cells assessed as inhibition of PGE2-induced cAMP level by HTS assay. The data set is classed as functional, cell-based.
The nature of data set [2]: Half life in human liver microsomes. The data set is classed as ADME, microsome. (In general: Microsomes from liver hold many membrane-bound enzymes, among them those of drug oxidation.)
The target in data set [3] is T1, Prostaglandin E2 receptor EP4 subtype. Kind of data set: Displacement of [3H]PGE from human EP4 receptor expressed in HEK293 cell membranes. An outline of the steps: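 Membrane binding assay using [3H]PGE2 with membranes from HEK-293 cells expressing human EP4. The value is expressed as Ki.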
Data set [4] can be described thus: Apparent permeability from basolateral to apical side in human Caco2 cells. The note with it: Caco-2. The data set is classed as ADME, cell-based. An outline of the steps:
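Caco-2 permeability was measured basolateral to apical under the same pH conditions as the apical-to-basolateral direction (apical 6.5, basolateral 7.4). Efflux ratio was derived from the two directions.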

Data set [5] in a line: Efflux ratio of apparent permeability in human Caco2 cells. The data set is classed as ADME, cell-based. The following applies: Caco-2. In outline:
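Caco-2 human colon carcinoma monolayers. Permeability measured in both directions (apical to basolateral and basolateral to apical) under constant pH: apical pH 6.5, basolateral pH 7.4. Efflux ratio taken as Papp B→A divided by Papp A→B.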
For orientation: Caco-2 cells form a polarised layer with tight junctions and transporters.

Data set [6] can be described thus: Apparent permeability from apical to basolateral side in human Caco2 cells. The data set is classed as ADME, cell-based. The following applies: Caco-2. An outline of the steps: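 Caco-2 monolayer permeability (Papp, apical to basolateral) was measured under constant pH, with the apical side at pH 6.5 and the basolateral side at pH 7.4.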
The nature of data set [7]: Genotoxicity in CHL cells after 72 hrs using acridine orange stain by fluorescence microscopic based micronucleus test. The data set is classed as toxicity, cell-based, Cricetulus griseus. The note with it: chinese hamster.
Data set [8] addresses T2, Prostaglandin E2 receptor EP1 subtype (Homo sapiens, UniProt P34995).
T2 sequence (P34995 whole entry): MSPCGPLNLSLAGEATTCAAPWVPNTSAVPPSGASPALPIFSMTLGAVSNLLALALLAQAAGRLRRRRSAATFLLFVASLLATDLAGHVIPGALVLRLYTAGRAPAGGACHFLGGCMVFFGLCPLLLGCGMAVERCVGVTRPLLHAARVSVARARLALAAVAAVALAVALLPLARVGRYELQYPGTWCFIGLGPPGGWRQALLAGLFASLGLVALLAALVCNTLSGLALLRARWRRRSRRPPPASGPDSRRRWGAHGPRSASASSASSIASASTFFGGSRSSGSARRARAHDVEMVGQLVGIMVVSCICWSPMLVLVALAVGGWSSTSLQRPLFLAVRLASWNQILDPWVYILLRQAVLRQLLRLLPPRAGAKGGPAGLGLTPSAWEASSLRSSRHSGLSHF
Kind of data set: Antagonist activity at human EP1 receptor.

Data set [9] has as its target Prostaglandin E2 receptor EP2 subtype (Homo sapiens, UniProt P43116). Kind of data set: Antagonist activity at human EP2 receptor.
The target of data set [10] is T3, Prostaglandin E2 receptor EP3 subtype (Homo sapiens, UniProt P43115).
T3 sequence (P43115 whole entry): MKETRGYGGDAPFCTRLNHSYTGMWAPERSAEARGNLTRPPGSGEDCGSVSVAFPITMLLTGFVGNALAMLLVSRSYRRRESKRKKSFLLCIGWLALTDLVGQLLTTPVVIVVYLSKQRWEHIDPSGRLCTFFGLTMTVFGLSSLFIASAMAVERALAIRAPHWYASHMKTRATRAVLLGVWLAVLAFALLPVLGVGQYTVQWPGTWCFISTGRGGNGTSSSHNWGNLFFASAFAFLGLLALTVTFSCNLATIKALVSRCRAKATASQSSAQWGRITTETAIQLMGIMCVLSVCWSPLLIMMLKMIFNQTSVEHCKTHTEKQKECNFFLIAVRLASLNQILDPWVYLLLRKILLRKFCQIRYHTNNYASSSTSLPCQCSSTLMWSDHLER
Nature of the data set: Antagonist activity at human EP3 receptor.

T1 sequence (P35408 whole entry): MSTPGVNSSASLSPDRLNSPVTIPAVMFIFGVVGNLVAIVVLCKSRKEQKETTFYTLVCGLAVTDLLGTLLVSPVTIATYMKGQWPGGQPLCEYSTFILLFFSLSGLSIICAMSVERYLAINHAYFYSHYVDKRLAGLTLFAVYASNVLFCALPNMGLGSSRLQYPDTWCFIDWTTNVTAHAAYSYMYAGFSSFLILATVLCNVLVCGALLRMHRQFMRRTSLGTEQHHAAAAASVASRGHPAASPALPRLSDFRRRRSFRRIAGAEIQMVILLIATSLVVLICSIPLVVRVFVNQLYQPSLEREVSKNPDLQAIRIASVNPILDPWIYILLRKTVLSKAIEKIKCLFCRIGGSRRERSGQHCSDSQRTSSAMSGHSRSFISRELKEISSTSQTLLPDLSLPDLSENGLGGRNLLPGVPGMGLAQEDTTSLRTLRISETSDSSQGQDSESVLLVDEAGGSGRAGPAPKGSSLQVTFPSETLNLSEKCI
Sequence of Prostaglandin E2 receptor EP2 subtype (P43116 whole entry): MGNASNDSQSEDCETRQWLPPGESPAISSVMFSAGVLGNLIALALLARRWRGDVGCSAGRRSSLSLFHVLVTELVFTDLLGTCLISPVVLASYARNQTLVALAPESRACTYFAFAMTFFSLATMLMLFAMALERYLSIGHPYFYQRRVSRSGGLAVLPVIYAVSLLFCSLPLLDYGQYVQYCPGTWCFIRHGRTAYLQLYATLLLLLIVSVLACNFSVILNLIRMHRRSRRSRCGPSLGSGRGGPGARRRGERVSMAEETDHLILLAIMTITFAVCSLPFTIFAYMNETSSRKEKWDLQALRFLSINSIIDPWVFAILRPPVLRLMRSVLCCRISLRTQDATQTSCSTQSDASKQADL

On to `C[C@H](NC(=O)c1cc(Cl)cnc1Oc1cccc(C#N)c1)c1ccc(C(=O)O)cc1`, for which the IC50 (usually the concentration needed to halve the response being measured) in data set [1] was 36.2 nM; in [3], 13.4 nM; in data set [8] it was above 20000 nM; in [9], 3320 nM; in data set [10] it was above 20000 nM. In data set [2], the half-life (in general, how long it takes for the measured level to halve) is above 2 h. In data set [4], the Papp B→A (commonly the apparent permeability from the basolateral to the apical side of a cell layer) was determined as 25.8 ×10⁻⁶ cm/s. Also, the efflux ratio (as a rule, the permeability from basolateral to apical divided by that in the opposite direction, in the common usage) in data set [5] turned out to be 40. The Papp A→B (in general, the apparent permeability from the apical to the basolateral side of a cell layer) in data set [6] stood at 0.644 ×10⁻⁶ cm/s. Moreover, the Activity result in data set [7] is on record as “Toxic”.
